Results pooled from the literature.
Protocols differ between the studies behind these lines.

With `Cn1cnc2ccc(Nc3c(F)ccc(NS(=O)(=O)N4CC(F)C4)c3Cl)c(Cl)c2c1=O` the solubility was 13 µg/mL (FaSSIF; pH 6.91).
The solubility of `O=C(C=Cc1ccccc1)Nc1cc(-c2ccnc(N3CCC(O)CC3)c2)ccn1` is reported as ~115 µg/mL (water; pH 7.4).
`Cc1ccc(Cn2cc(C(=O)NN)c(=O)c3cc(Oc4ccccc4)ccc32)cc1` gave a solubility of < 5 µM (shake flask; PBS; 24 h; pH 6.5; 25 °C).
`Cn1cncc1[C@@](N)(c1ccc(Cl)cc1)c1ccc2c(c1)c(-c1cccc(Cl)c1)cc(=O)n2C` has a solubility of 0.12 µg/mL (water; pH 7.6; 25 °C).
`N=C(N)NCCC[C@H](NC(=O)[C@@H](NC(=O)[C@H](Cc1cscn1)NC(=O)CCc1ccccc1)C1CCCCC1)C(=O)c1nc2ccccc2s1` has a solubility of > 10 µM (PBS; 90 min; pH 7.4).
`Cc1cccn2c(=O)c3cc(C(=O)N[C@@H](C)c4ccccc4)c(N)[n+](CCOCCO)c3nc12` gave a solubility of > 20 µM (PBS).
The solubility of `Oc1ccccc1/C=N/c1c(-c2ccccc2)nc2ccc(Cl)cn12` is reported as 125 µg/mL (aqueous buffer; pH 7).
`Cc1c(C(=O)O)ccc2c3n(nc12)[C@@H]1[C@H](C3)N(CC2CC2)[C@@]2(C(=O)Nc3cc(Cl)ccc32)[C@H]1c1cccc(Cl)c1F` gave a solubility of < 1 µg/mL (aqueous buffer; pH 6.8).
`O=[N+]([O-])c1ccccc1/C=N/c1c(-c2ccccc2)nc2ccc(Cl)cn12` gave a solubility of < 1 µg/mL (aqueous buffer; pH 7).
For `CC(=Nc1ccc(N=Cc2cnccn2)cc1)N(C)C`, the solubility was ~20 µg/mL (shake flask; PBS; 24 h; pH 7.4; 25 °C).
For `CCCc1cc(C(=O)OC)c(NC(=O)C2CCN(C(C)=O)CC2)s1`, the solubility was > 20 µM (PBS).
The solubility of `COc1ccc2cc3n(c(=O)c2c1OC)CCc1cc2c(cc1-3)OCO2` is reported as < 0.05 µg/mL (water; 24 h; 25 °C).
